Compounds with a hit are over-represented: about 2.4% of the library has one in this group of screens.
Efa HMGR inh: inhibitors of E. faecalis class II HMGR, primary screen, biochemical, Enterococcus faecalis; HMG-CoA reductase (Enterococcus faecalis, mvaE); 0.41% of 190,000 active; purified E. faecalis HMGR, NADPH absorbance 340 nm kinetic; inhibition, % at 10 µM; AID 1066, 2008;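 active = inhibition above a set limit, the median over all tested compounds plus 3 SD, cut at about 9.5% in these data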;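 note: enzyme runs in reverse so mevalonate oxidation gives rising NADPH absorbance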
Rad51 HR inh: human RAD51 strand exchange inhibitors, primary screen, biochemical, fluorescence; 0.085% of 200,000 active; DNA repair protein RAD51 homolog 1 (Homo sapiens), Q06609; inhibition, % at 10 µM; AID 1385, 2008; hRad51 DNA strand exchange, fluorescence dequenching;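 active = inhibition above 40% at the single screening dose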
Target sequence (Q06609 whole entry, looked up): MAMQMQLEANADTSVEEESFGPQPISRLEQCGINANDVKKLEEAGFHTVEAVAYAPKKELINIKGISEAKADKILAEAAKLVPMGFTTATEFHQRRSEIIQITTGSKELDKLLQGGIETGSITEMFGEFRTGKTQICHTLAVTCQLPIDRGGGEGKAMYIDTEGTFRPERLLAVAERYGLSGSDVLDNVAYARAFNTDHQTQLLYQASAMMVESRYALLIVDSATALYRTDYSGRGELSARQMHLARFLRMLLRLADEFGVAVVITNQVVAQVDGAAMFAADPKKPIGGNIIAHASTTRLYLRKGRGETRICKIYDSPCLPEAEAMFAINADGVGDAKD
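material = hRad51 filaments on single-stranded DNA | reagent = Donor/quencher-labelled 47-bp dsDNA substrate | compound = 10 µM final, single point | schedule = strand-exchange reaction 15 min at room temperature | measured by = fluorescein emission 520 nm, excitation 485 nm | read-out basis = % inhibition versus plate control and blank means | benchmarks = plate controls and plate blanks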
Arbovirus anti: antivirals against arbovirus infection, primary screen, cell-based, full library, 10K replicate subset; AID 1251, 2008; arbovirus infection cell-based antiviral screen; 0.37% of 200,000 active; inhibition, % at 10 µM; in the data active = inhibition above about 30%
BB579 growth dn: growth inhibitors of yeast BB579 in restrictive medium, primary screen, yeast lifespan-shortening project, S. cerevisiae. 0.51% of 140,000 active. OD615, 48 h. inhibition, % at 10 µM;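 active = inhibition above a set limit, 3 SD over the mean compound inhibition, cut at about 44% in these data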
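Test system: DeaD yeast strain BB579 / Buffer or medium: restrictive glucose-based CSMM-D medium / Doses: single 10 µM dose / Schedule: 4 h cell preincubation, 48 h compound exposure, 30 °C humidified / Technique: culture absorbance at 615 nm / Controls: amphotericin B positive control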
Yeast life ext: compounds extending yeast replicative lifespan, primary screen, S. cerevisiae, OD615; S. cerevisiae growth with nicotinamide; deaD strain in restrictive glucose medium; inhibition of the nicotinamide effect, % at 10 µM; 0.68% of 130,000 active; AID 775, 2007;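 active = inhibition above a set limit, placed 3 SD over the median of all compounds, cut at about 26% in these data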
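System: DeaD-strain S. cerevisiae / Buffer or medium: CSMM-D, restrictive glucose (dextrose) synthetic minimal medium / Probe or stimulus: nicotinamide, 1.5 mM, co-present with compound / Compound: one concentration, 10 µM, DMSO 0.25% / Incubation: 48 h compound exposure at 30 °C, humidified / Technique: optical density (absorbance) at 615 nm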
Measles CPE: compounds protecting cells from measles virus cytopathic effect, primary screen, measles RdRp inhibitor project, single point, MLSMR library, absorbance. Measles virus-infected cells, CPE protection. protection (pct of control), % at 4 µM. 1.5% of 140,000 active. AID 841, 2007; in the data active = protection mostly above about 24%, no sharp cut-off; inactive = mostly below about 26%
Large screens that a line does not name were inactive.

COc1ccc(C(CC(=O)c2ccc(C)cc2)C(C#N)C#N)cc1OC (configuration not stated)	none
COc1ccnc(CSC(N)=Nc2cccc(C(F)(F)F)c2)c1	none
CCOC(=O)c1sc2ccc(S(=O)(=O)N3CC(C)CC(C)C3)cc2c1N (configuration not stated)	none (no result: Rad51 HR inh)
COc1ccc(/C=C2/C(=O)ON=C2c2ccccc2)cc1OC	BB579 growth dn 61.2, Yeast life ext 27.4
CCCOc1ccc(/C=c2\sc3ncnn3c2=O)cc1	none (no result: BB579 growth dn, Yeast life ext, Measles CPE)
O/N=C/c1ccc(-c2cc(Cl)ccc2Cl)o1	Measles CPE 43
CCOC(=O)CN1C(=O)N[C@@H](c2ccc(Br)cc2)C(C(=O)OC)=C1C	none (no result: Efa HMGR inh, Arbovirus anti, BB579 growth dn, Yeast life ext, Measles CPE)
CC(C)C(OC(=O)CN1C(=O)COc2ccccc21)C(=O)NC1CCCC1 (configuration not stated)	Yeast life ext 33.8
COc1ccc(S(=O)(=O)N2CC(O)C[C@H]2C(=O)OCC(=O)N2CCCCCC2)cc1 (some centres not stated)	none (no result: BB579 growth dn, Yeast life ext, Measles CPE)
O=C(/C(=C/c1ccc(Cl)cc1)c1nc2ccccc2[nH]1)c1cccs1	Yeast life ext 31
Cc1cc(-c2csc(N)n2)c(C)n1C	none
c1ccc(-c2ccc(C(c3ccccc3)n3ccnc3)cc2)cc1 (configuration not stated)	BB579 growth dn 96.1
O=C1NC(c2ccccc2)=NC1(NS(=O)(=O)c1ccccc1)C(F)(F)F (configuration not stated)	Measles CPE 41
CCN(CC)C(=O)C1=C(C)Nc2nnnn2C1c1cccnc1 (configuration not stated)	Measles CPE 28.8
N#C/C(=C\c1cc2ccccc2nc1N1CCCCC1)C(N)=O	Arbovirus anti 34.6
Cc1c(NS(C)(=O)=O)c(=O)n(-c2ccccc2)n1C	Measles CPE 55.0
CCOC(=O)c1ccccc1NC(=S)N1CCN(C2CCCCC2)CC1	none (no result: BB579 growth dn, Yeast life ext, Measles CPE)
CCOC(=O)c1sc(/N=C/N(C)C)c(C(=O)OCC)c1C	none
CC1CCCC(NC(=O)C2CCN(S(=O)(=O)N3CCCCC3)CC2)C1C (configuration not stated)	none (no result: BB579 growth dn, Yeast life ext, Measles CPE)
COCCN(C(=O)CSc1nc2ccccc2c(=O)n1CCOC)c1c(N)n(Cc2ccccc2)c(=O)[nH]c1=O	none (no result: BB579 growth dn, Yeast life ext, Measles CPE)
COc1cc(/C=N/N(C)c2ccccc2)cc(Cl)c1O	BB579 growth dn 99.7
CC12CCC(C(=O)NCc3ccccc3)(OC1=O)C2(C)C (configuration not stated)	none
O=C(COc1cccc2ccccc12)NCc1cccnc1	none (no result: BB579 growth dn, Yeast life ext, Measles CPE)
Cc1cc(N2CCCCC2)nc2ccccc12	none (no result: BB579 growth dn, Yeast life ext, Measles CPE)
CCOc1ccccc1N1CC(C(=O)Nc2ccc3c(c2)OCCO3)CC1=O (configuration not stated)	Efa HMGR inh 11.6 (no result: BB579 growth dn, Yeast life ext, Measles CPE)
COc1cc(OC)cc(C(=O)N(Cc2cc3cc(C)ccc3[nH]c2=O)C(C)C)c1	Measles CPE 44
CC(C)Cn1c(N)c(-c2nc(C(C)C)c(C(=O)c3ccccc3F)s2)c(=O)n(C)c1=O	none (no result: BB579 growth dn, Yeast life ext, Measles CPE)
Cc1c(NS(=O)(=O)N2CCCC2)c(=O)n(-c2ccccc2)n1C	none (no result: Measles CPE)
O=C(c1cc([N+](=O)[O-])ccc1Cl)N1CCN(c2ccccn2)CC1	Efa HMGR inh 11 (no result: BB579 growth dn, Yeast life ext, Measles CPE)
Cc1ccc2c(c1)N(CCC(=O)NCCCOC(C)C)C(=O)C(C)O2 (configuration not stated)	none
CC(=O)c1ccc(NS(=O)(=O)c2ccc(C)cc2)cc1	none
COc1ccc(C(=O)C2CCCN(C3Cc4ccccc4C3)C2)c(OC)c1 (configuration not stated)	none (no result: BB579 growth dn, Yeast life ext, Measles CPE)
O=C1CC(N2CCCCC2)C(=O)N1c1ccccc1 (configuration not stated)	none (no result: Yeast life ext)
COCc1nnc(NC(=O)c2cc(OC)c(OC)cc2[N+](=O)[O-])s1	none
CCC(CC)C(=O)Nc1c(C)n(C)n(-c2ccccc2)c1=O	Yeast life ext 57.1, Measles CPE 47.9
CCCC(=O)OCCn1c(Br)nc2c1c(=O)[nH]c(=O)n2C	Measles CPE 34.8
COc1cc(/C=C2\C(=O)ON=C2c2ccccc2)cc(OC)c1OC	BB579 growth dn 48.1
O=C1NCCN1Cc1ccccc1	none
Cc1cc2nc(C)n3c4ccccc4nc3n2n1	BB579 growth dn 85.5
c1ccc(-c2c(-c3ccccc3)n(Cc3ccco3)c3ncnc(NCCCn4ccnc4)c23)cc1	Yeast life ext 43
COC(=O)c1ccc(COc2ccccc2/C=C(\C#N)C(=O)Nc2ccc(C)cc2)cc1	none
COn1c(SC2CCCCC2)nc2ccccc2c1=O	Yeast life ext 45.8
CC12CCC(C(=O)N3CCN(C(c4ccccc4)c4ccccc4)CC3)(OC1=O)C2(C)C (configuration not stated)	Measles CPE 34.2
Cc1cc(C)nc(SCC(=O)N/N=C/c2cccc([N+](=O)[O-])c2)n1	Measles CPE 48.7
O=C(COc1ccccc1)NNC(=O)c1cccs1	none
CCOC(=O)c1c(-c2cccs2)csc1NC(=O)c1ccncc1	none
O=C(NCc1cccc(C(F)(F)F)c1)C1CC(c2ccc(C(F)(F)F)cc2)=NO1 (configuration not stated)	none (no result: Efa HMGR inh, Arbovirus anti, BB579 growth dn, Yeast life ext, Measles CPE)
CCCCOC(=O)CSc1nc2c(c(=O)[nH]c(=O)n2C)n1C/C=C(\C)Cl	Yeast life ext 87.3
CCCCCOC(=O)CC(C(=O)OCCCCC)N1CCCCC1 (configuration not stated)	none (no result: Yeast life ext)
Cc1c(NC(=O)c2c(N)n(-c3ccccc3)c3nc4ccccc4nc23)c(=O)n(-c2ccccc2)n1C	Measles CPE 59.2
CCOC(=O)/C(C#N)=C1/C=C(C)NC(c2ccccc2O)=N1	none
N=c1c2c(-c3ccccc3)c(-c3ccccc3)n(Cc3ccco3)c2ncn1Cc1ccccc1	none
CC1CCN(c2nc(-c3ccccc3O)nc3ccccc23)CC1	Measles CPE 38
Cc1ccc(C)n1-c1ccc(C(=O)NCC2CCCO2)cc1 (configuration not stated)	none
CCOC(=O)C1(CCc2ccccc2)CCN(Cc2cccc3nccnc23)CC1	none (no result: BB579 growth dn, Yeast life ext, Measles CPE)
O=C(N/N=C/c1ccccc1)c1ccc(N2CCOCC2)c([N+](=O)[O-])c1	Measles CPE 20.2
C(=C\c1nc(N2CCCCCC2)c2ccccc2n1)/c1ccccc1	BB579 growth dn 74
COc1cccc(C(=O)O/N=C(\N)Cc2ccc(Cl)cc2)c1	BB579 growth dn 100
COc1ccc(CCC(N)=O)cc1OC	Measles CPE 27.3
Cc1cc(C(=O)Nc2cccc3ccccc23)n(-c2ccccc2)n1	none (no result: BB579 growth dn, Yeast life ext, Measles CPE)
COc1ccc(C2SCCN2C(=O)c2ccc([N+](=O)[O-])cc2)cc1 (configuration not stated)	none (no result: BB579 growth dn, Yeast life ext, Measles CPE)
Cc1ccc2nc(NC(=O)C3CCCN(S(=O)(=O)c4cnc[nH]4)C3)sc2c1 (configuration not stated)	Arbovirus anti 59
N/C(=N\OC(=O)CN1C(=O)c2ccccc2C1=O)c1ccc(Br)cc1	Efa HMGR inh 13 (no result: BB579 growth dn, Yeast life ext, Measles CPE)
CC(C)Cc1csc(NC(=O)c2ccc(F)cc2)c1C(=O)O	Arbovirus anti 48
COCCCn1c(C)c(C(C)=O)cc(NC(=O)c2ccccc2)c1=O	Efa HMGR inh 10.6 (no result: BB579 growth dn, Yeast life ext, Measles CPE)
COC(=O)c1cnn(-c2nc(OC)cc(OC)n2)c1C	none
COc1ccc(C=C2C(=O)OC(C)(C)OC2=O)cc1OC	none (no result: Efa HMGR inh, Arbovirus anti, BB579 growth dn, Yeast life ext, Measles CPE)
N#Cc1c(N)nc2c(c1-c1cccnc1)CCCCC2	none
CCCN1Cc2cccc(C(=O)N3CCN(c4ccc(OC)cc4)CC3)c2C1=O	none (no result: BB579 growth dn, Yeast life ext, Measles CPE)

Assay outcomes (PubChem)
